Bioassay records deposited in PubChem BioAssay by several laboratories.
AP ELISA ortho: orthogonal test for alternative complement pathway inhibitors. Human serum alternative complement pathway, LPS-coated ELISA, C3 deposition; tested in compound mixtures. inhibition, % at 5 µM. 0.08% of 62,000 active;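 active = inhibition above 30% in each of the two pooled mixtures holding the compound, so the lower value exceeds 30%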;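 note: 0% = serum in Mg-EGTA without compound and 100% = EDTA serum blank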
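Test system: human serum complement alternative pathway, C3 deposition onto LPS / Medium: Mg2+-EGTA GVB++ buffer containing human serum at 1:15 dilution / Probe or stimulus: Plate-bound LPS / Times: 1 h at 37 °C / Signal: ELISA with HRP anti-human C3 antibody, TMB substrate, absorbance 450 nm / Measure: percent inhibition / Repeats: two pool placements per compound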
D1 allo mod: allosteric modulators of human D1 dopamine receptor | AID 641 | P21728 | HEK293 D1, CRE-luciferase, dopamine EC30 potentiation; actives deviate in either direction | B-score at 10 µM | 5.9% of 58,000 active;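 active = luminescence count or its row- and column-corrected plate score outside the 99.7% band of the plate's sample wells, on either side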
hDAT+cocaine: changed human dopamine transporter uptake under cocaine IC80 | B-score at 10 µM | 1.3% of 110,000 active | LLC-PK1 hDAT cells, [14C]-dopamine uptake with cocaine IC80; actives deviate in either direction | AID 449768;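 active = Z score or B-score, a plate-position-corrected score, falls beyond the plate's 99.7% confidence bounds, in either direction; inactive = both scores lie inside the 99.7% bounds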;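 note: scored against the spread of the other compound wells on the same plate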
HEK293 NFkB inh: lowers PMA/ionomycin-induced NF-kB signal in HEK293 cells | HEK-293 NF-kB luciferase reporter, luminescence | inhibition, % at 3 µM | 0.21% of 62,000 active;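 active = inhibition above the mean of all tested compounds plus 3 SD, cut at about 40% in these data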;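 note: 0% = stimulated DMSO wells and 100% = 10 µM reference inhibitor 5653914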
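System – HEK-293 cells with stable firefly luciferase reporter driven by four HIV NF-kB elements · Doses – one dose, 3 µM · Schedule – 1 h compound pre-incubation, 16 h PMA/ionomycin at 37 °C · Technique – luminescence from luciferase substrate reagent · Measure – percent inhibition normalized per plate to DMSO and reference-inhibitor controls · Replicates – tested once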
E coli RNAP: blocks E. coli RNA polymerase transcription; fluorescence transcription assay; 0.2% of 62,000 active; inhibition, %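 (tested at 10 µM)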; AID 559; P0A8V2; in the data active = inhibition above about 20%;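 note: 0% = enzyme without compound and 100% = no enzyme blank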
D1 mod confirm: confirmation of human D1 dopamine receptor allosteric modulators; AID 642; shares compounds with D1 allo mod; 88% of 2,200 active; HEK293 D1 CRE-luciferase, dopamine EC30 potentiation; active compounds read high; luminescence at 10 µM;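 active = luminescence in either of two replicates above the same-plate mean plus 3 SD of the low-dose dopamine control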
D1 ag no DA: secondary test of D1 modulators: activity without dopamine; shares compounds with D1 allo mod; HEK293 D1 CRE-luciferase, luminescence, no dopamine; active compounds read high; luminescence at 10 µM; 0.8% of 1,900 active; in the data active = luminescence above about 3900
Isoprot counter: isoproterenol response counter-screen activity for D1 modulators | 63% of 2,200 active | shares compounds with D1 allo mod | calls only at 10 µM | AID 647 | HEK293 D1 CRE-luciferase, isoproterenol EC30 counter-screen;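 active = luminescence in either replicate above plate mean of wells with a partly effective reference agonist dose plus 3 SD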;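 note: isoproterenol raises cAMP through native beta-adrenoceptor Gs so signal bypasses D1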
Starred values were filed as active, the others as inactive; i = inactive; · = not tested or not shown; + = active, no number. The full list was thinned out, with hits kept by preference.

SMILES	AP ELISA ortho	D1 allo mod	hDAT+cocaine	HEK293 NFkB inh	E coli RNAP	D1 mod confirm	D1 ag no DA	Isoprot counter
O=C1N[C@@H](Cc2ccccc2)C(=O)N2[C@@H]1C[C@]1(Br)c3ccccc3N(S(=O)(=O)c3ccccc3)[C@H]21	·	·	-0.378	·	·	·	·	·
COc1ccccc1NC(=O)CSc1ccc2nnc(-c3cccnc3)n2n1	20.6	2.5*	0.0861	23.8	-2.1	8024	1728	i
CCOC(=O)C(Cc1ccccc1)NC(=O)CCc1c(C)nc2nc(C)nn2c1C (stereo unspecified)	·	·	-0.838	·	·	·	·	·
COC(=O)c1ccc(OCCn2cnc3ccccc3c2=O)cc1	33.3	5.18*	-0.284	-3.2	0.4	9464*	2040	i
C/C=C/Cn1c(N2CCCCCC2)nc2c1c(=O)[nH]c(=O)n2C	·	15.4*	·	14.3	·	16408*	1784	+
O=c1oc2ccccc2n1CCn1c2ccccc2c2nc3ccccc3nc21	-0.6	-0.356	-0.00251	14.1	5.8	·	·	·
Cc1cc2n(n1)C(c1ccc3c(c1)OCO3)Nc1ccccc1-2 (stereo unspecified)	3.4	11*	-0.36	0.1	·	17556*	·	+
CCOC(=O)c1oc2ccccc2c1NC(=O)CN1CCN(C)CC1	9.7	3.48*	-0.78	2.4	4.9	8308*	1680	+
CC(C)(C)N1CC2([N+](=O)[O-])CN(C(C)(C)C)CC([N+](=O)[O-])(C1)C2	·	·	-1.31	·	·	·	·	·
CCOC(=O)C(=O)/C(=C\N(C)C)c1onc(-c2c(Cl)cccc2Cl)c1C(=O)OC	·	·	0.00356	·	·	·	·	·
COc1ccccc1NC=C1C(=O)OC(C)(C)OC1=O	3.4	1.06	-0.175	-11.0	9.4	·	·	·
COc1ccc(-c2cc(C(F)(F)F)nc(SCC(=O)N3CC(C)OC(C)C3)n2)cc1OC (stereo unspecified)	10.1	6.22*	-1.83	2.3	0.7	18852*	1628	+
COc1cc(NC(=O)Cn2nc(C(F)(F)F)c3c2CCCC3)cc(OC)c1OC	·	·	1.19	·	·	·	·	·
COc1cccc(C2CC(c3cccc(Br)c3)n3nc(N)nc3N2)c1 (stereo unspecified)	16.6	9.32*	-1.29	3.2	6.5	12600*	1776	+
CN(C)c1nc(N2CCCCC2)nc(N2CCCCC2)n1	21.1	·	·	8.5	0.8	·	·	·
Nc1nc2sc3c(c2c(=O)s1)CCCC3	3.9	13.9*	-0.24	2.7	-0.5	13312*	1256	+
CC(=O)Nc1cc2c(cc1C(=O)c1ccc(C)cc1)OCCO2	15.2	6.19*	-0.361	-3.9	1.5	15264*	1428	+
CCOc1ccccc1-n1c(SCC(=O)NC2CCCC2)nnc1-c1ccoc1C	4.5	-0.731	1.29	15.1	5.1	·	·	·
O=C(Nc1nccs1)c1csc2c1CCCC2	·	·	0.00275	·	·	·	·	·
COC(=O)[C@H](Cc1ccccc1)NC(=O)O[C@H]1C(=O)c2ccc(OC)cc2O[C@@H]1c1ccc2c(c1)OCO2	·	·	-0.0899	·	·	·	·	·
COc1cccc(-n2c(SCc3c(C)noc3C)nnc2-c2cccc(S(=O)(=O)N(C)C)c2)c1	12.0	9.09*	-0.134	4.1	6.6	12244*	1492	+
COc1ccc(/C=N/NC(=O)CCc2c(C)n[nH]c2C)cc1OC	·	·	-1.16	·	·	·	·	·
CCOC(=O)c1oc2ccccc2c1NC(=O)Cc1cccs1	6.0	0.689	0.57	10.0	5.1	·	·	·
CN(C)C(=O)CSC1c2ccccc2C(=O)N1c1ccccc1 (stereo unspecified)	·	·	0.596	·	·	·	·	·
COc1ccc2c(C(F)(F)F)cc(=O)oc2c1C	17.4	4.78*	-0.00582	5.6	-7.8	6684*	1588	i
SMILES	AP ELISA ortho	D1 allo mod	hDAT+cocaine	HEK293 NFkB inh	E coli RNAP	D1 mod confirm	D1 ag no DA	Isoprot counter
Cc1cccc(Cc2c(C)nc3c(C(=O)NCc4ccco4)cnn3c2C)c1	17.5	3.89*	0.224	19.7	1.4	8112*	1484	i
Cc1ccc2c(c1)c1nc3ccccc3nc1n2CCN1CCOCC1	7.2	7.7*	1.36	5.6	7.8	21896*	1556	+
CCOc1ccc(C2=Nn3c(nnc3-c3ccccc3OC)SC2)cc1	·	28.2*	0.247	·	-10.6	21740*	·	+
CCCN1CCC(=O)N([C@H](CSc2ccc(OC)cc2)c2ccccc2)CC1	·	·	-0.0227	·	·	·	·	·
CCOc1ncccc1C(=O)Nc1ccc(Cl)cc1	0.5	2.48*	-0.392	14.4	-0.7	12668*	1652	+
O=c1ncc(F)c[nH]1	·	·	-0.361	·	·	·	·	·
COc1ccc(-c2cc(C(F)(F)F)n3nc(C(=O)N4CCCCC4)cc3n2)cc1OC	·	·	1.01	·	·	·	·	·
CC1=CC(C)(C)N2C(=O)C3(C(C#N)=C(N)OC4=C3C(=O)CCC4)c3c(C)c(C)cc1c32 (stereo unspecified)	14.9	-1.04	-0.401	20.2	6.6	·	·	·
Cc1ccc(C)n1-c1ccc(C(=O)NCC2CCCO2)cc1 (stereo unspecified)	20.0	-0.0132	-0.037	16.0	5.0	·	·	·
NC(=O)c1cc(Cc2ccccc2)sc1NC(=O)c1ccco1	15.6	8.44*	-0.716	-39.7	7.2	15080*	1668	+
Cc1cnc(NC(=O)C2COc3ccccc3O2)s1 (stereo unspecified)	·	·	-1.05	·	·	·	·	·
COc1ccc(NCc2nnc(SCC#N)n2-c2ccccc2OC)cc1	15.5	-0.0211	0.324	5.0	7.7	·	·	·
CN1/C(=C/C(=O)c2cccs2)Sc2ccccc21	·	·	0.123	·	·	·	·	·
CSc1ccc(C2C(C#N)=C(N)N(c3ccccc3)C3=C2C(=O)CCC3)cc1 (stereo unspecified)	9.0	2.58*	-0.0343	24.5	1.3	10676*	1648	i
CCC(C)Sc1nc2c(c(=O)n1C)SC(C)C2 (stereo unspecified)	23.7	3.95*	0.596	12.8	-1.9	8748*	1640	i
CCOc1ccc(NC(=O)C(C)Oc2ccccc2C(=O)Nc2cccc(Cl)c2Cl)cc1 (stereo unspecified)	·	·	-0.136	·	·	·	·	·
CN(C)c1oc(-c2ccccc2Cl)nc1C#N	7.0	3.44*	·	2.9	2.4	6136*	1600	i
Cc1ccnc(SCCn2c(N3CC(C)CC(C)C3)nc3c2c(=O)n(C)c(=O)n3C)n1 (stereo unspecified)	8.1	3.02*	-0.478	-6.3	4.3	5916*	1664	+
Cc1ccc(NC(=O)c2cc([N+](=O)[O-])ccc2NCc2cccnc2)cc1	·	·	1.11	·	·	·	·	·
CCOc1ccc(-c2noc(CCC(=O)NC)n2)cc1OCC	-6.5	12.5*	-0.486	-2.0	6.7	19240*	1568	+
CCCCCC/C=C/c1ccc(OC)c([C@H]2[C@H]3C=CC[C@@H](C)[C@@H]3C(=O)N2Cc2ccccc2)c1	·	·	-0.213	·	·	·	·	·
Cn1c(=O)[nH]c(=O)c2c1nc(N1CCCCC1)n2CCOc1ccccc1	8.5	14*	0.189	14.6	7.1	22140*	1548	+
O=c1[nH]c(SCc2cccc(Cl)c2)nc2c1CCCC2	10.5	1.25	-0.0135	15.5	0.7	·	·	·
Clc1ccc(Cn2ncc3c(N4CCCC4)ncnc32)cc1	6.0	4.66*	0.442	12.2	2.2	13228*	1420	+
